Screening results as filed in PubChem.
bCat KO growth: beta-catenin-lacking colon tumor cell growth suppression; HCT116 beta-catenin knockout viability, CellTiter-Glo, 60 h; active compounds read low; 1.5% of 140,000 active; viability, % at 10 µM;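 active = viability at or under a set limit, the compound median less 4 SD, cut at about 6% in these data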
Fibroblast inh: blocks proliferation of human lung fibroblasts; 1.1% of 85,000 active; LL 47 human lung fibroblast viability, ATP luminescence; active compounds read low; AID 719; viability, % at 10 µM;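 active = viability at or below 50% in the single dose screen; inactive = viability above 50%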;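 note: compound exposure lasted 72 h before the ATP readout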
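test system = LL 47 human lung fibroblasts | amount = 1,150 fibroblasts seeded per well | medium = 15% FBS in IMEM | times = overnight cell rest, 72 h compound treatment at 37 °C | measured by = CellTiter-Glo luminescence measuring cellular ATP | read-out = viability percentage against median untreated-cell control | benchmarks = cell-only wells, no compound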
H69AR inhibit: blocks growth of human H69AR lung tumor cells. AID 598. viability, % at 10 µM. H69AR lung tumor viability, ATP luminescence, 72 h; active compounds read low. 6% of 85,000 active;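 active = viability at or below 40%; inactive = viability above 40%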;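 note: multidrug resistant small cell line overexpressing MRP-1 efflux transporter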
HCT116 PTEN-null: growth suppressors of cells with PTEN tumor suppressor deletion; 1.2% of 140,000 active; viability, % at 10 µM; HCT116 PTEN-null viability, CellTiter-Glo, 60 h; active compounds read low;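 active = viability at or below a set limit, 4 SD under the median of all tested compounds, cut at about 3.7% in these data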;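 note: PTEN knockout HCT116 line with beta catenin targeted HCT116 as companion control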
HUVEC inhibit: blocks proliferation of human endothelial cells. AID 648. 1.1% of 86,000 active. viability, % at 10 µM (by protocol). HUVEC proliferation, CellTiter-Glo luminescence, 72 h; active compounds read low;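 active = viability at or below 30%; inactive = viability above 30%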
Of the large screens only hits and unclear results are named; the others gave an inactive call. Shown is part of a subset that was picked to be rich in hits.

COCC(C)NCc1cccc(C)c1 (stereo not drawn)	none
Cc1ccc(C)c(Cc2c(C)nc3c(C(=O)NCc4ccc5c(c4)OCO5)cnn3c2C)c1	none
COC(=O)C(C(=O)Nc1ccc(OC)cc1)C1CCCCCC1 (stereo not drawn)	H69AR inhibit 21
O=C(Nc1ccc2snnc2c1)N1CCN(c2ccccc2)CC1	none
CN(C)c1ncnc2c1ncn2C1OC(CO)C(O)C1O (stereo not drawn)	bCat KO growth 5.2, Fibroblast inh 41, H69AR inhibit 6.8, HUVEC inhibit 15
CC(=O)Nc1ccc(S(=O)(=O)Nc2c(C)nn(-c3ccccc3)c2C)cc1	none
Oc1oc(-c2ccccc2)nc1C=Nc1cccc2ccccc12	H69AR inhibit 20
COc1ccc(-c2nc(C(N)=O)c3[nH]c(=O)n(-c4cccc(Cl)c4)c3n2)cc1OC	Fibroblast inh 7.5, H69AR inhibit 2.1, HCT116 PTEN-null 2.3
COc1ccccc1NC(=O)C(Sc1ccccc1)c1ccccc1 (stereo not drawn)	none (no result: Fibroblast inh, H69AR inhibit, HUVEC inhibit)
COc1ccc(NC(=O)c2ccccc2NC(=O)COc2ccccc2)cc1	none
CC(C)n1nc(C(=O)Nc2nnc(SCc3c(Cl)cccc3Cl)s2)c2ccccc2c1=O	none
Cc1cc(C(=O)OCC(=O)NCCC(C)C)c2ccccc2n1	none
COc1ccc(C(=O)Nc2ccccc2C(N)=O)cc1	none
COc1cc(OC)c(OC)cc1/C=N/Nc1ncnc2c1[nH]c1ccccc12	bCat KO growth 4.2 (no result: Fibroblast inh, H69AR inhibit, HUVEC inhibit)
CC1CCCCC1NC(=O)/C(C#N)=C/c1ccccc1F (stereo not drawn)	none (no result: Fibroblast inh, H69AR inhibit, HUVEC inhibit)
CCOc1cc(NC(=O)c2ccco2)c(OCC)cc1NC(=O)Cc1cccc(OC)c1	none
COc1ccc(-c2[nH]c(-c3ccccc3)nc2SCC(=O)NCc2ccco2)cc1OC	none
CC(COc1ccccc1)N(CCCl)Cc1ccccc1 (stereo not drawn)	H69AR inhibit 1.7
CC(=O)Nc1ccccc1/C=C/c1ccc2c(C)cc(C)c(O)c2n1	HCT116 PTEN-null 3.3 (no result: Fibroblast inh, H69AR inhibit, HUVEC inhibit)
COc1ccc2ccccc2c1/C=N\n1c(C)cc(C)c(C(N)=O)c1=O	none (no result: Fibroblast inh, H69AR inhibit, HUVEC inhibit)
COc1ccccc1NC(=O)c1oc2ccccc2c1NC(=O)c1cc(OC)c(OC)c(OC)c1	H69AR inhibit 22 (no result: bCat KO growth, HCT116 PTEN-null)
CC1(C)N=C(SCC(=O)Nc2ccc(Cl)cc2)C(c2ccccc2)=N1	none
COc1ccc(-c2nnc(CSc3nc4ccccc4c(=O)n3C)o2)cc1OC	none
O=C(Nc1ccc2nc3n(c(=O)c2c1)CCCC3)c1cc([N+](=O)[O-])ccc1F	bCat KO growth 2.5 (no result: Fibroblast inh, H69AR inhibit, HUVEC inhibit)
O=C(c1coc(=O)c(Br)c1)N1CCCc2ccccc21	H69AR inhibit -0.6
CCSc1nc(N)c(C#N)c(-c2ccco2)c1C#N	H69AR inhibit 32
O=C(Nc1ccc2oc(Cc3ccc(Cl)cc3)nc2c1)c1cccnc1	H69AR inhibit 36
O=C(CN(Cc1ccccc1)C(=O)CSc1nnc(COc2ccccc2)o1)NC1CCCC1	none
O=S(=O)(c1ccc2c(c1)OCCO2)N1CCC(c2nc3ccc(Cl)cc3[nH]2)CC1	H69AR inhibit 15
Cc1ccc(NC(=O)Cn2cnc3sc(C(=O)NCCN(C)C)c(C)c3c2=O)cc1Cl	HUVEC inhibit 8.3
CCc1ccc(NC(=O)c2ccccc2NC(=O)C2CCCO2)cc1 (stereo not drawn)	none
Cc1cc(CN2CCN(CCC#N)CC2)c(O)c(C2(C)CCCCC2)c1	H69AR inhibit 38
CCc1cccc(CC)c1NC(=O)CN1CC(C)SC1=NC1CCCCC1 (stereo not drawn)	none
COc1cc(C(=O)Oc2ccccc2/C=N/NC(=O)c2ccc(Cl)cc2)cc(OC)c1OC	none (no result: Fibroblast inh, H69AR inhibit, HUVEC inhibit)
c1ccc(-c2csc3ncnc(NCCN4CCOCC4)c23)cc1	none
CCCCn1c(N)c(C(=S)NC(=O)CC(C)(C)C)c(=O)n(C)c1=O	none (no result: Fibroblast inh, H69AR inhibit, HUVEC inhibit)
COC(=O)c1ccccc1NC(=O)c1ccc(-c2cccc(Cl)c2)o1	H69AR inhibit 12
O=C(COc1nc2ccccc2nc1N1CCOCC1)N1CCc2ccccc21	Fibroblast inh 40, H69AR inhibit 36
CCc1ccc(NC(=O)c2ccc3c(c2)C(=O)N(CCOC)C3Nc2ccc(CC)cc2)cc1 (stereo not drawn)	none (no result: Fibroblast inh, H69AR inhibit, HUVEC inhibit)
O=S(=O)(Cc1ccccc1)N1CCc2ccccc21	H69AR inhibit 28
CCOc1ccc(-c2nnn(CC(=O)NCc3ccco3)n2)cc1OCC	none
COc1ccccc1C1C(C(C)=O)=C(C)N=c2s/c(=C\c3cc(OC)c(OC)c(OC)c3)c(=O)n21 (stereo not drawn)	H69AR inhibit 30
Cc1ccc2c(c1)c1c3n2CCCN(Cc2ccccc2)C3CCC1 (stereo not drawn)	H69AR inhibit 36
Cc1ccc(C(=O)N(c2c(C)n(C)n(-c3ccccc3)c2=O)C(C)C)cc1	none
COC(=O)[C@@H]1C[C@]2(OC(=O)c3ccccc3)C=CC(=O)C[C@@H]2N1C(=O)OCc1ccccc1	bCat KO growth 3.0, HCT116 PTEN-null 2.5 (no result: Fibroblast inh, H69AR inhibit, HUVEC inhibit)
CCOc1ccc(-c2nc(N)ncc2Oc2cccc(OC)c2)c(O)c1	H69AR inhibit 14
COCCn1c(-c2ccc(OC(F)(F)C(F)C(F)(F)F)cc2)nc2c1c(=O)[nH]c(=O)n2CC(C)C (stereo not drawn)	H69AR inhibit 39
CC1=C(C(=O)Nc2ccc([N+](=O)[O-])cc2)C(c2cccc(C(F)(F)F)c2)NC(=S)N1c1ccccc1 (stereo not drawn)	bCat KO growth 1.4, HCT116 PTEN-null 1.9 (no result: Fibroblast inh, H69AR inhibit, HUVEC inhibit)
CCOc1ccccc1C(=O)Nc1cccc(-c2nnc(-c3ccccc3)o2)c1	H69AR inhibit 8.7
CCOC(=O)c1ccc(-c2ccc(C3Nc4ccccc4C(=O)N3O)o2)cc1 (stereo not drawn)	bCat KO growth 5.4 (no result: Fibroblast inh, H69AR inhibit, HUVEC inhibit)
Cc1ccccc1-c1nc(CN2CCC(C(=O)NC3CCN(Cc4ccccc4)CC3)CC2)c(C)o1	H69AR inhibit 22, HUVEC inhibit 9.9 (no result: bCat KO growth, HCT116 PTEN-null)
C[C@@H]1NC(=O)[C@H](CCCN=C(N)N)NC(=O)c2cc([N+](=O)[O-])cc(I)c2OCC[C@@H](C(=O)NC(CC(=O)O)C(N)=O)NC1=O (stereo partly drawn)	none (no result: Fibroblast inh, H69AR inhibit, HUVEC inhibit)
CCOC(=O)c1cnc(-n2nc(C)cc2C)nc1NC(C)c1ccccc1 (stereo not drawn)	bCat KO growth 2.3, Fibroblast inh 17, H69AR inhibit 2.0, HCT116 PTEN-null 3.6
CCNC(=O)c1c(NC(=O)C2COc3ccccc3O2)sc2c1CCCC2 (stereo not drawn)	none
CCc1ccc(C2C3=C(CCCC3=O)OC3=C2C(=O)CCC3)cc1	none (no result: Fibroblast inh, H69AR inhibit, HUVEC inhibit)
Cc1ccc(-n2c(=O)c3c4c(sc3n3c(C)nnc23)COC(C(C)C)C4)cc1 (stereo not drawn)	none (no result: bCat KO growth, HCT116 PTEN-null)
N=c1c(C(=O)NCc2ccc3c(c2)OCO3)cc2c(=O)n3ccccc3nc2n1Cc1cccnc1	none
COc1ccccc1-c1cc(SC)c(C#N)c(=O)o1	none (no result: Fibroblast inh, H69AR inhibit, HUVEC inhibit)
COc1ccc(C(=O)Cc2nnc(C)s2)cc1	none (no result: Fibroblast inh, H69AR inhibit, HUVEC inhibit)
Cc1ccc(NC(=O)c2sc3nc[nH]c(=O)c3c2C)c(C)c1	none (no result: Fibroblast inh, H69AR inhibit, HUVEC inhibit)
Cc1ccc(NC(=O)CSc2nnc([C@@H]3CCCN3C(=O)OC(C)(C)C)o2)c(C)c1	H69AR inhibit 34.9
Cc1ccc2c(c1)c1c3n2CCN(C(=O)Cn2c(-c4ccccc4)noc2=O)C3CCC1 (stereo not drawn)	none
COC(=O)c1sccc1NC(=O)Cc1ccc(Br)cc1	none (no result: Fibroblast inh, H69AR inhibit, HUVEC inhibit)
